Data taken from PMC10793096 (Acta Pharmaceutica Sinica. B, 2023).
Read-outs that look alike come from different tables or passages of the source.

Tests used:
[1] = tested on: MRC-5 (human lung fibroblasts, non-cancerous); details: read-out: IC50 MRC-5; taken from the literature; cited from earlier work
[2] = tested on: MRC-5 (human lung fibroblasts, non-cancerous); experiment: Colorimetric MTT cytotoxicity assay, MRC-5; assay type: cell-based; details: MRC5, 72 h, read-out: IC50 MRC-5
Summary of the method: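 MRC-5 cells from ATCC, trypsinized, seeded at 6000 cells/well (6 × 10^4 cells/mL), grown 24 h, then exposed 72 h to test compound serially diluted in complete medium. Medium replaced with MTT in media (5 mg/mL) for 45 min; formazan dissolved in DMSO, OD at 570 nm. T/C versus untreated cells; IC50 interpolated from concentration-effect curves; ≥3 independent experiments, triplicates per concentration.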

[3] = tested on: CT26 (murine colon carcinoma) cell line; experiment: Colorimetric MTT cytotoxicity assay, CT26; assay type: cell-based
[4] = tested on: MCF-7 (human breast adenocarcinoma) cell line; experiment: Colorimetric MTT cytotoxicity assay, MCF-7; assay type: cell-based; details: for IC50: Homo sapiens

| SMILES | IC50 [1] [nM] | IC50 [2] [nM] | SF CT26 (selectivity factor) ([3]; IC50(MRC-5)/IC50(CT26)) | IC50 ([3]; Mus musculus, CT26, 72 h, read-out: IC50 CT26) [nM] | IC50 ([4]; MCF7, 72 h, read-out: IC50 MCF-7) [nM] | IC50 ([4]; MCF7, read-out: IC50s in both cancer cell lines) [nM] | SF MCF-7 (selectivity factor) ([4]; IC50(MRC-5)/IC50(MCF-7)) |
| --- | --- | --- | --- | --- | --- | --- | --- |
| CC(=O)O[C@H]1C(=O)[C@@]2(C)[C@H]([C@H](OC(=O)c3ccccc3)[C@]3(O)C[C@H](OC(=O)[C@H](O)[C@@H](NC(=O)c4ccccc4)c4ccccc4)C(C)=C1C3(C)C)[C@]1(OC(C)=O)CO[C@@H]1C[C@@H]2O [Paclitaxel] | 2.61 | – | – | – | – | – | – |
| C=C(C)[C@H]1CC[C@@]2(C)CC[C@]3(C)C[C@H]4[C@@H](C)CC(=O)[C@H]4/C(C=O)=C\C[C@H]3[C@H]12 [compound 1, Variecolin] | – | 1100 ± 200 | 1.1 | 1000 ± 300 | 1400 ± 300 | 1000 to 8000 | 0.8 |
